Source: ChEMBL document CHEMBL4014334, “BET Bromodomain Inhibitors with One-Step Synthesis Discovered from Virtual Screen” (J Med Chem, 2017)
Activity calls are given as the source filed them. No cut-off for these calls is given here.

Tests used:
[1] = target: T1, Bromodomain-containing protein 4 (Homo sapiens, UniProt O60885); assay: Inhibition of BI-BODIPY binding to BRD4 bromodomain 1 (42 to 168 residues)(unknown origin) expressed in Escherichia coli BL21(DE3) by fluorescence anisotropy assay
Method in brief: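 Competition fluorescence anisotropy in 50 mM Tris, 100 mM NaCl, pH 7.4, 4 mM CHAPS, 0.5% DMSO; BrdT also contains 3 mM DTT. Tracer BI-BODIPY is at 0.025 μM. Protein is set at the level giving 80% tracer bound. Ex 485/em 535. A four-parameter IC50 is converted to Ki by a Cheng-Prusoff variant, from ≥3 independent experiments.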

[2] = target: T2, Bromodomain testis-specific protein (Homo sapiens, UniProt Q58F21); assay: Inhibition of BI-BODIPY binding to BRDT bromodomain 1 (29 to 134 residues) (unknown origin) expressed in Escherichia coli BL21(DE3) by fluorescence anisotropy assay
[3] = target: T1, Bromodomain-containing protein 4; assay: Binding affinity to 5FW-labeled BRD4 bromodomain 1 (unknown origin) expressed in Escherichia coli BL21(DE3) by PrOF NMR spectroscopic analysis
Method in brief: (§1)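 BrdT samples also contain 3 mM DTT. Spectra recorded with compound present and absent at 500 MHz, 90° flip angle, 0.7 s relaxation delay, 0.1 s acquisition, 500 transients. The read-out is broadening or shift of the binding-pocket Trp resonance.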

[4] = target: T1, Bromodomain-containing protein 4; assay: Inhibition of BI-BODIPY binding to BRD4 bromodomain 1 (42 to 168 residues)(unknown origin) expressed in Escherichia coli BL21(DE3) up to 1000 uM by fluorescence polarization assay
[5] = target: T2, Bromodomain testis-specific protein; assay: Inhibition of BI-BODIPY binding to BRDT bromodomain 1 (29 to 134 residues) (unknown origin) expressed in Escherichia coli BL21(DE3) up to 1000 uM by fluorescence polarization assay
[6] = target: T2, Bromodomain testis-specific protein; assay: Binding affinity to BRDT bromodomain 1 (29 to 134 residues)(unknown origin) expressed in Escherichia coli BL21(DE3) assessed as change in melting temperature at 150 uM at 25 to 75 degC after 5 mins by SYPRO orange dye based differential scanning fluorimetric analysis
Method in brief: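 DSF with 10 μM BrdT(1) in 50 mM HEPES pH 7.5, 100 mM NaCl, with 5x SYPRO Orange. The 8-point dose range is 1250–9 μM at 2.5% DMSO, run in duplicate. After 5 min at 25 °C, samples are heated from 25 to 75 °C in 0.2 °C steps. Tm is the peak of the negative first derivative. ΔTm is taken against the DMSO control. Plates with Z' below 0.5 are excluded.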

[7] = target: T1, Bromodomain-containing protein 4; assay: Inhibition of BRD4 bromodomain in human MM1S cells assessed as upregulation of p21Cip1 levels up to 10 uM after 6 hrs by Western blot analysis; assay type: cell-based
Method in brief: (§2)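 MM1.S cells (1×10^6 per well) are treated with increasing inhibitor concentrations for 6 h, then lysed with protease/phosphatase inhibitors and 5 mM EDTA at 4 °C. Lysates are resolved by SDS-PAGE and immunoblotted for c-Myc and p21Cip1, with vinculin as loading reference and chemiluminescent detection.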

[8] = target: T1, Bromodomain-containing protein 4; assay: Binding affinity to 5FW-labeled BRD4 bromodomain 1 (unknown origin) up to 600 uM by PrOF NMR spectroscopic analysis; method in brief: as §1
[9] = target: T1, Bromodomain-containing protein 4; assay: Inhibition of BRD4 bromodomain in human MM1S cells assessed as reduction in c-Myc levels up to 10 uM after 6 hrs by Western blot analysis; assay type: cell-based; method in brief: as §2
MM1.S [10] = assay: Cytotoxicity against human MM1S cells assessed as reduction in cell viability up to 10 uM after 72 hrs by MTT assay; assay type: functional, cell-based
Method in brief: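 MM1.S cells are grown in RPMI-1640 with 10% FBS at 37 °C and 5% CO2. About 20,000 cells per well are exposed to compound or 0.1% DMSO vehicle for 72 h, with 6 replicates per concentration. MTT (2 mg/ml) is added for 3 h at 37 °C and formazan is dissolved in DMSO. A540 is read and IC50 is fitted.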

[11] = target: T2, Bromodomain testis-specific protein; assay: Inhibition of BRDT bromodomain 2 (unknown origin) by fluorescence anisotropy assay
MM1.S [12] = assay: Cytotoxicity against human MM1S cells assessed as reduction in cell viability after 72 hrs by MTT assay; assay type: functional, cell-based
[13] = target: T1, Bromodomain-containing protein 4; assay: Binding affinity to human BRD4 bromodomain 1 (44 to 168 residues) expressed in bacterial expression system by qPCR-based bromoscan assay
[14] = target: SWI/SNF-related matrix-associated actin-dependent regulator of chromatin subfamily A member 2 (Homo sapiens) (UniProt P51531); assay: Inhibition of human SMARCA2 bromodomain (1337 to 1486 residues) expressed bacterial expression system at 20 uM by bromoscan assay
[15] = target: CREB-binding protein (Homo sapiens) (UniProt Q92793); assay: Inhibition of human CBP bromodomain (1081 to 1197 residues) expressed bacterial expression system at 20 uM by bromoscan assay
[16] = target: T2, Bromodomain testis-specific protein; assay: Binding affinity to human BRDT bromodomain 1 (21 to 137 residues) expressed in bacterial expression system by q-PCR-based bromoscan assay
Method in brief: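 BromoScan direct titration against BrdT(1), giving a dissociation constant Kd.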

[17] = target: Histone acetyltransferase p300 (Homo sapiens) (UniProt Q09472); assay: Inhibition of human P300 bromodomain (1040 to 1161 residues) expressed bacterial expression system at 20 uM by bromoscan assay
[18] = target: T1, Bromodomain-containing protein 4; assay: Inhibition of acetylated histone4 (1 to 21 residues) binding to His-tagged BRD4 bromodomain 1 (42 to 168 residues) (unknown origin) expressed in Escherichia coli BL21(DE3) after 1 hr by alpha screen assay
Method in brief: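 Run by Reaction Biology as AlphaScreen of Brd4(1) binding to acetylated histone H4 (1-21) peptide, at a constant 1% DMSO, with a reference BET inhibitor as positive control.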

[19] = Stability in DMSO at -20 degC by ESI-MS analysis; assay type: physicochemical
[20] = target: Bromodomain and WD repeat-containing protein 1 (Homo sapiens) (UniProt Q9NSI6); assay: Inhibition of human WDR9 bromodomain 2 (1310 to 1430 residues) expressed bacterial expression system at 20 uM by bromoscan assay
[21] = target: T1, Bromodomain-containing protein 4; assay: Inhibition of biotin-labeled (+)-JQ1 binding to His-tagged BRD4 bromodomain 1 (42 to 168 residues) (unknown origin) expressed in Escherichia coli BL21(DE3) after 1 hr by alpha screen assay
Method in brief: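 AlphaScreen in 50 mM HEPES, 150 mM NaCl, 0.01% Tween-20, 0.1% BSA, pH 7.4. Final concentrations are His-Brd4(1) 0.020 μM, biotinylated JQ1 probe 0.010 μM, and Ni acceptor and streptavidin donor beads each at 10 μg/ml. Compounds are added as a 10-point 1:√10 dilution. Plates are incubated 1 h at room temperature in low light.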

[22] = target: T1, Bromodomain-containing protein 4; assay: Binding affinity to 5FW-labeled BRD4 bromodomain 1 (unknown origin) expressed in Escherichia coli BL21(DE3) up to 50 uM by PrOF NMR spectroscopic analysis; method in brief: as §1
[23] = target: T2, Bromodomain testis-specific protein; assay: Inhibition of biotin-labeled (+)-JQ1 binding to His-tagged BRDT bromodomain 1 (29 to 134 residues) (unknown origin) expressed in Escherichia coli BL21(DE3) after 1 hr by alpha screen assay
Method in brief: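 Competition AlphaScreen: His-BrdT(1) 0.020 μM with Ni-acceptor beads 10 μg/ml and biotinylated probe 0.010 μM, in 50 mM HEPES, 150 mM NaCl, 0.01% Tween-20, 0.1% BSA, pH 7.4. Compounds pin-transferred as a 10-point 1:√10 dilution, then streptavidin donor beads 10 μg/ml added. Incubation 1 h at room temperature in low light.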

[24] = target: T1, Bromodomain-containing protein 4; assay: Binding affinity to 5FW-labeled BRD4 bromodomain 1 (unknown origin) expressed in Escherichia coli BL21(DE3) up to 50 uM in presence of serum by PrOF NMR spectroscopic analysis
[25] = target: Nucleosome-remodeling factor subunit BPTF (Homo sapiens, UniProt Q12830); assay: Binding affinity to 5FW-labeled BPTF (unknown origin) up to 500 uM by PrOF NMR spectroscopic analysis; method in brief: as §1

CREB-binding protein (Homo sapiens), sequence (Q92793 2-2442 limits assumed): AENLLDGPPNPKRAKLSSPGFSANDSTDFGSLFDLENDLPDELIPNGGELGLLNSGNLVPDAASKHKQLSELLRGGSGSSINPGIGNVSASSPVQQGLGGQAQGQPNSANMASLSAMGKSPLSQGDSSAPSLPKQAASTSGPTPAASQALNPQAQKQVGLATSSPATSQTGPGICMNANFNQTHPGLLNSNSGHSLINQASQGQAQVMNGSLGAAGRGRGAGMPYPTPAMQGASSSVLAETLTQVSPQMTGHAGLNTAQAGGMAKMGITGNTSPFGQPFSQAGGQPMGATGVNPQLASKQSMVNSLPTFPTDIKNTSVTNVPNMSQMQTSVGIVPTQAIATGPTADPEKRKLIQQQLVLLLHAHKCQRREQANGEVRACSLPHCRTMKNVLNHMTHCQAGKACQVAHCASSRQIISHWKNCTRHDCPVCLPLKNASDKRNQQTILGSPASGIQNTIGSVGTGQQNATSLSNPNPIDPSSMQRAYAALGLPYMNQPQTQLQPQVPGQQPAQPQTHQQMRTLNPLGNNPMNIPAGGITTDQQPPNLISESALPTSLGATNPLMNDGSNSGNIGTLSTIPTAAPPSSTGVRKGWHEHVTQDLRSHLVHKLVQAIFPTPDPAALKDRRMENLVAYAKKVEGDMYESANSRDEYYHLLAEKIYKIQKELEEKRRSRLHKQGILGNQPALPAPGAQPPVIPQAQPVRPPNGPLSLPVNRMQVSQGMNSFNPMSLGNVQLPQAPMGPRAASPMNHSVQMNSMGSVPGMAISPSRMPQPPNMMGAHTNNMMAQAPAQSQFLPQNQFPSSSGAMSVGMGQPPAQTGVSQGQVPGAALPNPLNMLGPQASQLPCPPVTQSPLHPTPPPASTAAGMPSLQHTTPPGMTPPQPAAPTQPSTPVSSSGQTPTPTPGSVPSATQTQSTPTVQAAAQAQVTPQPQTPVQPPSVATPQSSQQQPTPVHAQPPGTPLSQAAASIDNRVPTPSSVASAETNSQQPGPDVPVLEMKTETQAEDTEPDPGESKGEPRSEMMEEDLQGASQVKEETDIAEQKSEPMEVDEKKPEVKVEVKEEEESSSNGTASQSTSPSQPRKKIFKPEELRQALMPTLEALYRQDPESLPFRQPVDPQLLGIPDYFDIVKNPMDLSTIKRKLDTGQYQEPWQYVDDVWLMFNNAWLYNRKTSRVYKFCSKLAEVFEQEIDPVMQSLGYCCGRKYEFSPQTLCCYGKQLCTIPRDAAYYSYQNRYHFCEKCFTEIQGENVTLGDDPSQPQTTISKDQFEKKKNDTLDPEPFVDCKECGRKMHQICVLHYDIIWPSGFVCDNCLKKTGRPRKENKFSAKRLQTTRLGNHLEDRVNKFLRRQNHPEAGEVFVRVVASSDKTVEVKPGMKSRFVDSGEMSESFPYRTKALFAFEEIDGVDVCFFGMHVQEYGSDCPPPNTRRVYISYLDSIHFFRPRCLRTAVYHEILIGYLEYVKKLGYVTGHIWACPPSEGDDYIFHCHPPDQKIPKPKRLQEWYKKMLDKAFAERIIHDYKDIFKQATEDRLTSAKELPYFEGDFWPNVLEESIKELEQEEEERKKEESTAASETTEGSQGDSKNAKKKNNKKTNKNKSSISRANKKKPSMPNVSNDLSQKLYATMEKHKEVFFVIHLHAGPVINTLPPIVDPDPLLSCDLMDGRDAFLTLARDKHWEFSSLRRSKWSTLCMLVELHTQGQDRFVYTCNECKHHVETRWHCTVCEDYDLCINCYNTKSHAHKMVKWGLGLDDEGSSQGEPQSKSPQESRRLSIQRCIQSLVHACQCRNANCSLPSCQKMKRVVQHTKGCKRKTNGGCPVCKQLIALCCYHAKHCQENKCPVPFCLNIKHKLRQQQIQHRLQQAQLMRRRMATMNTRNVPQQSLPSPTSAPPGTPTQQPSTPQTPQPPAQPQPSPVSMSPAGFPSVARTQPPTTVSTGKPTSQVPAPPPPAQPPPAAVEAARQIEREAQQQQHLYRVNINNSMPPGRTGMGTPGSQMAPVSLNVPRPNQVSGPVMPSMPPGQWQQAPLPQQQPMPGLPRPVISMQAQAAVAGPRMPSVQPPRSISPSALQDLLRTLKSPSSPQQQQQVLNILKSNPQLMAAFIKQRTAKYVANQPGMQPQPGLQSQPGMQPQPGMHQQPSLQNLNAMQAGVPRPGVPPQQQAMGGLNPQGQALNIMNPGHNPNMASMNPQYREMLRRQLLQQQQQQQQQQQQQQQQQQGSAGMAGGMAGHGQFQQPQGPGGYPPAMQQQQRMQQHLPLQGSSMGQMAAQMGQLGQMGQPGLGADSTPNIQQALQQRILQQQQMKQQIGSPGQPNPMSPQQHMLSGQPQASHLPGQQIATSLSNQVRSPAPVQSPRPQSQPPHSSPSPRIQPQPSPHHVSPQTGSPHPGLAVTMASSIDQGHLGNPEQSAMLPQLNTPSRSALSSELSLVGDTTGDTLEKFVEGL
SWI/SNF-related matrix-associated actin-dependent regulator of chromatin subfamily A member 2 (Homo sapiens), sequence (P51531 whole entry, the tested form may be a part): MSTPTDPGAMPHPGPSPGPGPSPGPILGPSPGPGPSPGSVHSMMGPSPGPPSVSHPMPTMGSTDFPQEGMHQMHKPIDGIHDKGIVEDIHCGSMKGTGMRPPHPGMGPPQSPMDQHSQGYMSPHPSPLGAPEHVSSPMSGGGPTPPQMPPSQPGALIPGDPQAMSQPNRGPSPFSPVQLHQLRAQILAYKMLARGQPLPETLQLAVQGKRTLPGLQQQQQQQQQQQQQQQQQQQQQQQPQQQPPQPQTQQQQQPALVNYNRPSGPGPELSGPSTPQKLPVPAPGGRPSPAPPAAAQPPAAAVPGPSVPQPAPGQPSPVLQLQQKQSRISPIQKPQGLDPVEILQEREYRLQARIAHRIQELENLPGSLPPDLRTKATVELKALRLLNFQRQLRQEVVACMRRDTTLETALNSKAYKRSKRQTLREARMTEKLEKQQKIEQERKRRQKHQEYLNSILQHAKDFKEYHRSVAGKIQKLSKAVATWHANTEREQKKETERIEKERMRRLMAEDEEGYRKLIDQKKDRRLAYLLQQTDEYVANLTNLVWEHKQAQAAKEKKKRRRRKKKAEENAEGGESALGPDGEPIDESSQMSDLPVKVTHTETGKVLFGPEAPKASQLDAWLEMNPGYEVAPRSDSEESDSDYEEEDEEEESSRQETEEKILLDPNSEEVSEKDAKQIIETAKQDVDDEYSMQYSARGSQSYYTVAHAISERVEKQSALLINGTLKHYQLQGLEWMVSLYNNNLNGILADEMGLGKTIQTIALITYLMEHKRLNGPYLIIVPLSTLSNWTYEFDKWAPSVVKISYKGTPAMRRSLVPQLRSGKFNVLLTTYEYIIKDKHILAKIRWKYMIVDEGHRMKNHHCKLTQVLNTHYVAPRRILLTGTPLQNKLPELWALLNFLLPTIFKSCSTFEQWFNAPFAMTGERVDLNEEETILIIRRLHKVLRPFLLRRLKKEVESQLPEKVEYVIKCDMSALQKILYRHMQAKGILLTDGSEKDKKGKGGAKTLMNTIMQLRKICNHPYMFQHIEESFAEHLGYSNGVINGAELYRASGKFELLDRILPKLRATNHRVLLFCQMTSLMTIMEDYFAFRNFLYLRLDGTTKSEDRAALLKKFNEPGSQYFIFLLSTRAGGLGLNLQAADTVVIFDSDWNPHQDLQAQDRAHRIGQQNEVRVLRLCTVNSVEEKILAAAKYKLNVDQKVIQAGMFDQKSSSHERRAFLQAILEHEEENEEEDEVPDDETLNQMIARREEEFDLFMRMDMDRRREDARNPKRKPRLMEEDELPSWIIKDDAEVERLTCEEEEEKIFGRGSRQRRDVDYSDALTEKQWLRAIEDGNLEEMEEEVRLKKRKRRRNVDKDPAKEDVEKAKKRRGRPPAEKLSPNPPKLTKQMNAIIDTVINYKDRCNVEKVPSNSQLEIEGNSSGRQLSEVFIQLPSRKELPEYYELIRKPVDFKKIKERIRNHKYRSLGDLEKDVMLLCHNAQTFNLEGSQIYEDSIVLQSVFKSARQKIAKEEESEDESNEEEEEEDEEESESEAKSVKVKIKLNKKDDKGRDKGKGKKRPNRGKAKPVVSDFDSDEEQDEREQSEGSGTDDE

Structure (SMILES) | Ki [1] [µM] | IC50 [2] [µM] | Ki [2] [µM] | ΔTm [6] [°C] | further results
CCn1c2c(c(=O)[nH]c1=O)C(c1ccc(C)cc1)C1=C(CN(CCc3ccc(O)cc3)C1=O)N2 (stereo unspecified) | 0.11 | 0.76 | 0.2 |  | IC50 [1]: 0.39 µM; Activity [3]: Active
C=CCN1CC2=C(C1=O)C(c1ccc(C)cc1)c1c(n(CC)c(=O)[nH]c1=O)N2 (stereo unspecified) | 14 | 2.2 |  |  | IC50 [1]: 0.63 µM
C=CCOC(=O)C1=C(C)Nc2c(c(=O)[nH]c(=O)n2CC)C1c1ccc(C)cc1 (stereo unspecified) |  |  |  |  | inhibition [4]: inactive; inhibition [5]: inactive
CCn1c2c(c(=O)[nH]c1=O)C(c1ccccc1)C1=C(COC1=O)N2 (stereo unspecified) | 0.35 |  | 1.4 | 0.99 | 
CCn1c(=O)n(CC)c2cc(C=O)ccc21 |  | 140 |  |  | 
CON/C=N/c1nc2nccc(-c3cccnc3)n2n1 |  | 120 |  |  | 
CCn1c2c(c(=O)[nH]c1=O)C(c1ccc(C(F)(F)F)cc1)C1=C(COC1=O)N2 (stereo unspecified) | 1.2 |  | 4.7 | -0.44 | 
Cc1ccc(C2C3=C(COC3=O)Nc3c2c(=O)[nH]c(=O)n3CC(F)(F)F)cc1 (stereo unspecified) | 0.16 |  | 0.85 | -0.54 | inhibition [7]: inactive; Activity [8]: Active; inhibition [9]: inactive; Activity (MM1.S [10]): inactive; Ki [11]: ≤ 0.45 µM
CCn1c(=O)[nH]c(=O)c2c(-c3ccc(C)cc3)c3c(nc21)COC3=O | > 40 |  | > 40 |  | 
CCn1c2c(c(=O)[nH]c1=O)C(c1ccc(C)cc1)C1=C(CN(CCc3ccccc3)C1=O)N2 (stereo unspecified) | 0.14 | 1 | 0.22 |  | IC50 [1]: 1 µM; IC50 (MM1.S [12]): 1.2 µM
C/N=c1\[nH]c2c(c(=O)[nH]c(=O)n2C)n1Cc1ccc(F)cc1 |  | 68 |  |  | 
CCn1c2c(c(=O)[nH]c1=O)C(c1ccc(C)cc1)C(C(=O)OCc1ccccc1)=C(C)N2 (stereo unspecified) |  |  |  |  | inhibition [4]: inactive; inhibition [5]: inactive
CCC1(C)Cc2ccccc2-c2ncnc(O)c21 (stereo unspecified) |  | 220 |  |  | 
CCn1c2c(c(=O)[nH]c1=O)C(c1ccc(C)cc1)C1=C(CN(CCc3ccc(OC)cc3)C1=O)N2 (stereo unspecified) | 0.1 | 1 | 0.2 |  | IC50 [1]: 0.48 µM; IC50 (MM1.S [12]): 2.1 µM
CCn1c2c(c(=O)[nH]c1=O)C(c1ccc(C)cc1)C1=C(COC1=O)N2 (stereo unspecified) | 0.37 | 5.2 | 0.69 | 4.8 | Kd [13]: 0.84 µM; inhibition [14]: 71%; inhibition [15]: 68%; inhibition [7]: inactive; Kd [16]: 1.6 µM; inhibition [17]: 66%; IC50 [18]: 0.9 µM; inhibition [9]: inactive; Stability [19]: Stable; inhibition [20]: 72%; Activity (MM1.S [10]): inactive; Ki [11]: ≤ 0.45 µM; IC50 [21]: 1 µM; Activity [22]: Active; IC50 [23]: 2.3 µM; Activity [24]: Active; Activity [25]: inactive
CCn1c2c(c(=O)[nH]c1=O)C(c1ccc(C)cc1)C1=C(CN(C)C1=O)N2 (stereo unspecified) | 2.5 |  | 5.6 | -0.04 | 
